Source: PubChem BioAssay (several laboratories)
LMPTP block – LMPTP (human) inhibition; P24666; recombinant LMPTP-A, OMFP fluorogenic substrate, fluorescence intensity; inhibition, % at 20 µM; 0.22% of 360,000 active;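 active = compounds that cut the enzyme signal by at least half of the control window in the single-dose screen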
Target sequence (P24666 whole entry, looked up): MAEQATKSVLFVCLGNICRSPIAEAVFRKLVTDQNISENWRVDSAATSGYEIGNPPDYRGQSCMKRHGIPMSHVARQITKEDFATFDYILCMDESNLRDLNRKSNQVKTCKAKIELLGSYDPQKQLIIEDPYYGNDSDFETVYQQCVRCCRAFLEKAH
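Test system: LMPTP-A phosphatase enzyme. Amount: LMPTP-A at 0.625 nM final in the reaction. Reagent: OMFP substrate, 400 µM final. Times: 50 min at room temperature. Signal: endpoint fluorescence intensity from OMFP dephosphorylation. Read-out basis: % inhibition. Benchmarks: no-enzyme and uninhibited controls.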
SUMO1 PPI mod – SUMO1-SIM interaction modulation; SUMO1 binding to a labelled peptide, TR-FRET, 1 h; 0.33% of 360,000 active; P63165; inhibition, % at 20 µM; in the data active = inhibition above about 37%
Target sequence (P63165 whole entry, looked up): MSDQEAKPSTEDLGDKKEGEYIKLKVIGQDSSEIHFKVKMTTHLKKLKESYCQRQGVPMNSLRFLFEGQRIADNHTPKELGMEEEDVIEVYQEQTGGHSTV
Scp1 inh – blocks human Scp-1 phosphatase activity; Q9GZU7; Recombinant Scp1, phosphopeptide, malachite green phosphate absorbance; inhibition, % at 20 µM; 0.88% of 340,000 active; AID 493091;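 active = inhibition above about 50% at 20 µM, limit read from the data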
Target sequence (Q9GZU7 76-261 limits assumed): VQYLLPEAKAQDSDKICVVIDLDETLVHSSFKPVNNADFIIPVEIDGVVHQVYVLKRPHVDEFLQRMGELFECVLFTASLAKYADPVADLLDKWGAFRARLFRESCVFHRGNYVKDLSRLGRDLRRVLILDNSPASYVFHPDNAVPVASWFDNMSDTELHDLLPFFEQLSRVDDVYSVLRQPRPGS
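System: SCP-1 catalytic domain; Reagent: Phospho 17-mer peptide substrate; Doses: one concentration, 20 µM, with 1.0% DMSO; Incubation: 45 min room-temperature reaction, 5 min colour, 30 min stabiliser; Signal: Phosphate-binding colour reagent, absorbance read at 630 nm.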
DNMT1 inh – inhibitors of human DNMT1 | inhibition (reported as % activation of signal), % at 10 µM | DNMT1 molecular beacon, Hinp1I cleavage, fluorescence | P26358 | 0.83% of 360,000 active | AID 588458; in the data active = inhibition above about 50%
STEP block – inhibitors of human striatal-enriched phosphatase STEP; P54829; recombinant STEP, OMFP fluorogenic substrate, fluorescence; inhibition, % at 20 µM; 0.25% of 360,000 active; AID 588621;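 active = inhibition at 20 µM, scaled per plate between control wells, above about 37%, limit read from the data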
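Measure: Control-normalized % inhibition with plate pattern correction | Test system: STEP phosphatase, cell-free reaction | Medium: pH 6.0 Bis-Tris with DTT and Tween 20 | Technique: Fluorescence, 480/540 nm | Times: Reaction 20 min, ambient temperature | Doses: Single compound dose of 20 µM, 1% DMSO final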
GRK2 aptamer HTS – human GRK2 inhibition via aptamer displacement. bead flow cytometry, FAM-aptamer displacement from GRK2. inhibition of aptamer binding, % at 10 µM. 0.59% of 330,000 active. AID 488847;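 active = inhibition of aptamer binding above 40%, roughly 3 SD of noise, on plates passing a quality check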;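 also: median bead fluorescence of bound FAM aptamer so fluorescent compounds give negative values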
Scp1 confirm – confirmation of human Scp-1 phosphatase inhibitors. 61% of 2,500 active. AID 540281. inhibition, % at 20 µM. shares compounds with Scp1 inh. recombinant SCP-1 catalytic domain, phosphate release, malachite green absorbance
MG interference – counter-screen for Scp-1 inhibitors: colorimetric interference | 2,500 tested, under 10 active | shares compounds with Scp1 inh | apparent inhibition (interference), % at 20 µM | Colorimetric interference counterscreen, malachite green absorbance 630 nm;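 also: compounds added after enzyme reaction finished so only phosphate colour detection is probed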
Scp1 DSF – Scp-1 (human) binding by thermal shift | shares compounds with Scp1 inh | Recombinant SCP1, Sypro Orange thermal shift Tm | thermal shift relative to vanadate control, % at 40 µM | 25% of 1,500 active | AID 540329;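 active = substances whose mean melting-temperature shift, as a percentage of the reference inhibitor's shift, reaches about 5.3%, limit read from the data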
DNMT1 confirm – DNMT1 inhibition confirmation, single concentration. AID 602385. 8% of 2,300 active. shares compounds with DNMT1 inh. inhibition, % at 10 µM. DNMT1 molecular beacon HinP1I cleavage, fluorescence;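 active = average inhibition of at least 30% in the single-concentration confirmation test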
DNMT1 interf – counter-screen for DNMT1 inhibitors: spectral interference. AID 602387. shares compounds with DNMT1 inh. activation (fluorescence interference), % at 10 µM. 1% of 2,300 active. DNMT1 molecular beacon spectral interference counterscreen, fluorescence 485/520;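 active = activation of at least 30% at 10 µM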;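 also: DNMT1 catalytic domain with a HinP1I cleavage step and a FAM/dabcyl DNA beacon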
STEP conf – STEP (human) phosphatase inhibition, single concentration confirmation. shares compounds with STEP block. recombinant STEP, OMFP fluorogenic substrate, fluorescence. inhibition, % at 20 µM. 32% of 520 active. AID 623866; call rule not given here
Hits are given with their value; 0 = inactive; - = no result given. Sampled rows, rich in hits. Any-hit rate of the full collection: about 2.2%.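 The calls were made as follows, unless noted: active = inhibition of at least 30% at 20 µM; inactive = the rest.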

SMILES	LMPTP block	SUMO1 PPI mod	Scp1 inh	DNMT1 inh	STEP block	GRK2 aptamer HTS	DNMT1 confirm	DNMT1 interf	others
CCC/C=C/c1ccc(CN2C(C)C(=O)N(Cc3cn(CCC4OCCCO4)nn3)CCS2(=O)=O)cc1 (stereo not drawn)	0	0	-	0	0	-	-	-
COCCNC(=O)C1(C)CCCN(CCOc2ccc(Cl)cc2)C1 (stereo not drawn)	0	0	-	0	0	-	-	-
CCCCNC(=O)c1nc(C2CCN(S(=O)(=O)c3ccc(S(C)(=O)=O)cc3)CC2)oc1-c1ccccc1	0	0	-	-	-	-	-	-
CC(C)c1ccc(-n2nnnc2SCc2nc(N)nc(N)n2)cc1	0	0	-	0	0	-	-	-
COCc1cn(CC(=O)c2sc(NC(=O)C(C)(C)C)nc2C)nn1	0	0	-	-	-	-	-	-
COc1cccc(C(=O)Nc2ccc3c(c2)C(=O)c2ccccc2C3=O)c1	0	0	75	74	60	0	0	0	Scp1 confirm=64;MG interference=0;Scp1 DSF=5.4
Cc1c(CC(=O)O)c(=O)oc2c(C)c(OCc3ccccc3Br)ccc12	0	0	91.5	0	98.3	0	-	-	Scp1 confirm=62.0;MG interference=0;Scp1 DSF=0;STEP conf=65.0
O=C(N/N=C/c1cccc([N+](=O)[O-])c1)c1cc2ccccc2o1	0	0	51	94	63	0	0	0	Scp1 confirm=0;MG interference=0;STEP conf=0
O=C(/C=C/c1ccco1)Nc1cc(Cl)ccc1C(=O)O	0	0	0	0	0	0	-	-
CC(C)C[C@@H]1Cc2[nH]c(=S)[nH]c(=O)c2[C@H](CCc2ccccc2)O1	0	0	-	-	-	-	-	-
CCC1(CC)NC(=O)N(CC(=O)Nc2sc3c(c2C(N)=O)CCC3)C1=O	0	0	68	77	0	0	0	0	Scp1 confirm=61;MG interference=0;Scp1 DSF=12
Cc1[nH]n(C)c(=O)c1[N+](=O)[O-]	0	0	0	56	0	0	0	0
COCCN1C(=O)CN(S(C)(=O)=O)CC1(C)C(=O)Nc1c(C)cccc1C (stereo not drawn)	0	0	-	-	-	-	-	-
Cc1c(CCC(=O)O)c(=O)oc2c(C)c(OCc3cc4c(cc3Cl)OCO4)ccc12	76.6	81.1	59.4	0	94.0	0	-	-	Scp1 confirm=38.7;MG interference=0;Scp1 DSF=0;STEP conf=50.9
O=C(O)c1ccc(COc2ccccc2C=C2C(=O)c3ccccc3C2=O)cc1	0	0	68.5	0	0	0	-	-	Scp1 confirm=69.1;MG interference=0;Scp1 DSF=8.2
CC(C)NC(=O)Nc1ccc2c(c1)C(=O)N([C@H](C)CO)C[C@H](C)[C@@H](CN(C)C(=O)Nc1ccccc1)O2	0	0	0	0	0	0	-	-
O=Cc1cccc(OCc2cn(CC(=O)c3ccc(O)cc3)nn2)c1	0	0	-	58	0	-	0	0
C=C(C)C(=O)Nc1ccc(OC(F)(F)C(F)F)c(NC(=O)C(=C)C)c1	0	0	0	56	0	0	0	0
Cc1ccc(C(O)c2ncc(-c3ccc4ccccc4c3)[nH]2)cc1F (stereo not drawn)	0	0	-	0	0	-	-	-
Cc1c(N2CCCCC2)[nH]c2ccccc12	0	0	-	0	0	-	-	-
O=C(COc1ccc(/C=N/NC(=O)c2ccc(O)cc2)cc1)Nc1cccc([N+](=O)[O-])c1	59.0	0	95.7	0	74.5	0	-	-	Scp1 confirm=61.1;MG interference=0;Scp1 DSF=13.5;STEP conf=94.0
Cc1cc2oc(=O)cc(-c3cc4ccccc4o3)c2cc1O	66	0	91	81	0	0	0	0	Scp1 confirm=79;MG interference=0;Scp1 DSF=0
COc1ccc(NC(=O)CS(=O)CC(=O)Nc2cccnc2)cc1 (stereo not drawn)	0	0	0	0	0	0	-	-
O=C(Cc1cccs1)N/N=C/C=C/c1ccco1	0	0	0	66	0	0	0	0
CCOc1ccc(C(=O)N/N=C/c2cc([N+](=O)[O-])cs2)cc1	71.1	0	107.3	0	90.6	0	0	0	Scp1 confirm=82.2;MG interference=0;Scp1 DSF=0;STEP conf=0
SMILES	LMPTP block	SUMO1 PPI mod	Scp1 inh	DNMT1 inh	STEP block	GRK2 aptamer HTS	DNMT1 confirm	DNMT1 interf	others
CC(Cc1c[nH]c2ccccc12)C(=O)NCc1ccco1 (stereo not drawn)	0	60	103	74	0	0	0	0	Scp1 confirm=60;MG interference=0;Scp1 DSF=0
Cc1c(C)n(C(=O)CSc2nc3ccccc3[nH]2)c2ccccc12	0	0	98.4	99.8	83.7	0	0	0	Scp1 confirm=60.4;MG interference=0;Scp1 DSF=5.8;STEP conf=52.2
COc1ccc(-c2cc3nc(C)cc(N4CCN(C(=O)c5cccnc5)CC4)n3n2)cc1	0	0	-	0	0	-	-	-
Cc1nc(C)c(NC(=O)N2CCc3ccccc32)cc1NC(=O)N1CCc2ccccc21	0	0	0	0	0	0	-	-
C=CCN1C(=O)/C(=C2/Sc3ccccc3N2CCCS(=O)(=O)O)SC1=S	0	0	86	67	0	0	0	0	Scp1 confirm=64;MG interference=0;Scp1 DSF=13
O=C1/C(=C\c2ccc(-c3ccccc3[N+](=O)[O-])o2)C(c2ccccc2)=NN1c1ccccc1	0	0	0	63	0	0	0	0
CN(CC(=O)Nc1ccc(S(=O)(=O)N2CCOCC2)cc1)Cc1ccc(F)cc1	0	0	0	0	0	0	-	-
Cc1ccc(S(=O)(=O)N2Cc3ccccc3CC2C(=O)Nc2ccc3c(c2)OCO3)cc1 (stereo not drawn)	0	0	70	66	0	0	0	0	Scp1 confirm=57;MG interference=0;Scp1 DSF=0
COC(=O)CSc1nnc(-c2ccc(S(=O)(=O)N3CCC(C)CC3)cc2)o1	0	0	0	0	0	0	-	-
COc1ccc(C(=O)N2CCN(c3nc4cc(C)cc(C)c4cc3C#N)CC2)cc1	0	0	-	0	0	-	-	-
O=C(NCc1ccc2c(c1)OCO2)c1cc2c(s1)CSC2	0	0	0	0	0	-	-	-
O=C(N/N=C/c1ccc(Br)cc1)c1ccc(Br)o1	0	0	100	0	47	0	-	-	Scp1 confirm=82;MG interference=0;Scp1 DSF=0;STEP conf=71
Cc1cc(OCC(=O)OCC(=O)N2CCCc3ccccc32)ccc1Cl	0	0	-	0	0	-	-	-
CCN(CC)C(=O)C1=C(C)N(Cc2ccccc2)C(=O)C(CC(=O)NCc2ccco2)C1 (stereo not drawn)	0	0	-	0	0	-	-	-
CCN(CC)C(=O)CSc1ncnc2c(-c3cccs3)nsc12	0	0	76	97	0	0	0	0	Scp1 confirm=61;MG interference=0;Scp1 DSF=6.0
COc1cc(/C=C2/SC(=S)N(CCC(=O)Nc3ccc(C(=O)O)cc3)C2=O)cc(OC)c1OC	0	0	67.7	0	41.6	0	-	-	Scp1 confirm=63.2;MG interference=0;Scp1 DSF=24.7;STEP conf=0
COc1cc(/C=C/CNC[C@H]2O[C@@H](n3cnc4c(N)ncnc43)[C@H](O)[C@@H]2O)ccc1O	0	0	-	0	0	-	-	-
